# In ChEMBL document CHEMBL1144664, “Design, synthesis, and SAR of new pyrrole-oxindole progesterone receptor modulators leading to 5-(7-fluoro-3,3-dimethyl-2-oxo-2,3-dihydro-1H-indol-5-yl)-1-methyl-1H-pyrrole-2-carbonitrile (WAY-255348)” (J Med Chem, 2008):
# The source made the active and inactive calls. The rule behind the calls is not given here.
# How the values were obtained:
# [1] = Oral bioavailability in Sprague-Dawley rat at 5 mg/kg; type: ADME, organism-based; conditions: in vivo
# How it was run: (§1)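 Female Sprague–Dawley rats dosed as 1-in-4 cassette or discrete studies. iv in DMSO/PEG200 20:80; po in aqueous 2% Tween 80/0.5% methyl cellulose. Parameters reported: C0, Cmax, t1/2, plasma clearance, Vss, AUC0-inf and %F.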
# [2] = Plasma clearance in Sprague-Dawley rat at 0.5 mg/kg, iv; type: ADME, organism-based; parameters: dose 0.5 mg/kg, route intravenous; how it was run: as §1
# [3] = Volume of distribution at steady state in Sprague-Dawley rat at 1 mg/kg, iv; type: ADME, organism-based; parameters: dose 1 mg/kg, route intravenous; conditions: in vivo, read-out: Vdss; how it was run: as §1
# [4] = AUC (0 to infinity) at steady state in cynomolgus monkey at 1 mg/kg, iv; type: ADME, organism-based, Macaca fascicularis; parameters: time infinity, dose 1 mg/kg, route intravenous; conditions: plasma
# [5] = Drug level in cynomolgus monkey at 1 mg/kg, iv; type: ADME, organism-based, Macaca fascicularis; parameters: dose 1 mg/kg, route intravenous; conditions: in vivo
# [6] = AUC (0 to infinity) in Sprague-Dawley rat at 5 mg/kg, po; type: ADME, organism-based; parameters: time infinity, dose 5 mg/kg, route oral; conditions: plasma
# [7] = AUC (0 to infinity) in cynomolgus monkey at 5 mg/kg, po; type: ADME, organism-based, Macaca fascicularis; parameters: dose 5 mg/kg, route oral, time infinity; conditions: plasma
# Androgen receptor = molecular target: T1, Androgen receptor (Homo sapiens, UniProt P10275)
# T1 sequence (P10275 whole entry): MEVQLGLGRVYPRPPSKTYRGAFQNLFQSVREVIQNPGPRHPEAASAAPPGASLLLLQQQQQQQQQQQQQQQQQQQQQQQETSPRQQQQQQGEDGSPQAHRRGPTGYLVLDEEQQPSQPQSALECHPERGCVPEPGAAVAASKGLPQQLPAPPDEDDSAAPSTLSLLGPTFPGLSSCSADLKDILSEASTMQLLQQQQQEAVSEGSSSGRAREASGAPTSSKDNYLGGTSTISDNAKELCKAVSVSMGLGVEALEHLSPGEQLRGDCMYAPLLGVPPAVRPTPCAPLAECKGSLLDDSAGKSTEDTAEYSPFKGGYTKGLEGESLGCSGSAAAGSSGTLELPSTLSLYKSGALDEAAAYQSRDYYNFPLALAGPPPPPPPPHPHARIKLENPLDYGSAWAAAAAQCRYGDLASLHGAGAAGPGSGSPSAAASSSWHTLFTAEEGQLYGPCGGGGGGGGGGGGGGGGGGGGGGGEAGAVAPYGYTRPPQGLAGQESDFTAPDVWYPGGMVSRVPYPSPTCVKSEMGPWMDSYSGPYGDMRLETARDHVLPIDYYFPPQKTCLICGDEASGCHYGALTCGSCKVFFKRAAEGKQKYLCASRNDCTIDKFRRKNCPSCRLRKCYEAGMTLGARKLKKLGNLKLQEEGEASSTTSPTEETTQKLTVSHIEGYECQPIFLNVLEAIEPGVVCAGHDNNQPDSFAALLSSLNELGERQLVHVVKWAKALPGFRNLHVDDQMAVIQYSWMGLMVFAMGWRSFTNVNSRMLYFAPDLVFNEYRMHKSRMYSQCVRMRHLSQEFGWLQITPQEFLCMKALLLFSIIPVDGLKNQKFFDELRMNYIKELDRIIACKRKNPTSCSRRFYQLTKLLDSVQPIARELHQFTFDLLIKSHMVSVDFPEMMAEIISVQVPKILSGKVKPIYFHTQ
# [8] = Plasma clearance in Sprague-Dawley rat at 1 mg/kg, iv; type: ADME, organism-based; parameters: dose 1 mg/kg, route intravenous; how it was run: as §1
# [9] = Cmax in cynomolgus monkey at 5 mg/kg, po; type: ADME, organism-based, Macaca fascicularis; parameters: dose 5 mg/kg, route oral; conditions: in vivo
# Rhesus monkey [10] = assay: Effect on cell proliferation in rhesus monkey assessed as number of mitotic cells per 1000 cells
# [11] = molecular target: T2, Estrogen receptor (Homo sapiens) (UniProt P03372); assay: Agonist activity at human ER ligand binding domain expressed in african green monkey COS7 cells by Gal4 hybrid assay; type: cell-based; conditions: COS-7
# T2 sequence (whole entry): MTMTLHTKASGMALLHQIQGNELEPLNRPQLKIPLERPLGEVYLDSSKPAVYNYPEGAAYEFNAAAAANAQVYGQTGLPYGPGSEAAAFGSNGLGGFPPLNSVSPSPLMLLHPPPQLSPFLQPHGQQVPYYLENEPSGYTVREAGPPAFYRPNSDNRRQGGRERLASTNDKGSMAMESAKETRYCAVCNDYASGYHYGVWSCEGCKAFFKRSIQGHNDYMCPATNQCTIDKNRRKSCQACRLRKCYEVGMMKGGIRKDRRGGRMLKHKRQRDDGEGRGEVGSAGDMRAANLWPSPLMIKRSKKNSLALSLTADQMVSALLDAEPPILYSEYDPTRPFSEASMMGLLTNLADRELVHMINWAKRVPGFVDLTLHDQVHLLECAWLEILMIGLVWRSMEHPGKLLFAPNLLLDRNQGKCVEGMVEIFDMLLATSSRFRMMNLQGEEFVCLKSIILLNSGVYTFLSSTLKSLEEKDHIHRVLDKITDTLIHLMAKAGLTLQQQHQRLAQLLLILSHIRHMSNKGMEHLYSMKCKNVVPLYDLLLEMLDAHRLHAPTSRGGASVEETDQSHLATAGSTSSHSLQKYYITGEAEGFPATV
# How it was run: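 Gal4-steroid receptor LBD fusion plasmid plus GAL4_UAS (5 copies, E1b TATA)-luciferase reporter, 50 ng/well each, transfected 16 h into COS-7 cells grown in phenol red-free DMEM with 10% charcoal/dextran-treated FBS. Compound treatment 20 h, then luciferase read-out. Antagonist mode uses 3 nM aldosterone (hMR) or 5 nM 17β-estradiol (hER). Values are the average of at least duplicate determinations.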
# Rhesus monkey [12] = assay: Effect on ovulation rate of rhesus monkey; type: functional, organism-based; conditions: Macaca mulatta
# How it was run: (§2)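 Adult female rhesus macaques (n=3) with regular cycles dosed 10 mg/(kg·day) po in 2% Tween 80/0.5% methylcellulose with cherry flavoring for 28 days from cycle day 2. Serum estradiol and progesterone measured every 3 days. Necropsy on day 28. Uterine weights are of half the uterus; KI-67 and mitotic indices counted per 1000 cells. Values given as mean ± SE.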
# [13] = Plasma clearance in cynomolgus monkey at […], iv; type: ADME, organism-based, Macaca fascicularis; parameters: dose 0.25 mg/kg, route intravenous
# [14] = Stability in cynomolgus monkey liver microsome assessed as half life; type: ADME, Macaca fascicularis; conditions: liver microsomes
# How it was run: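 Female rat, cynomolgus monkey and human liver microsome stability; half-life (min) reported.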
# Rhesus monkey [15] = assay: Effect on basalis KI67 assessed as number of KI67 labeled cells of rhesus monkey; type: functional, Macaca mulatta; how it was run: as §2
compound,measurement,setting,value
Cn1c(C#N)ccc1-c1cc(F)c2c(c1)C(C)(C)C(=O)N2,bioavailability,[1],31%
same,clearance,[2],0.24 L/h/kg
same,Vd,[3],2.4 L/kg
same,AUC(0-inf),[4],2.36 µg·h/mL
same,C0,[5],0.856 µg/mL
same,AUC(0-inf),[6],7.15 µg·h/mL
same,AUC(0-inf),[7],5.74 µg·h/mL
same,IC50,Androgen receptor,0.196 µM
same,clearance,[8],0.24 L/h/kg
same,Cmax,[9],0.179 µg/mL
same,Activity,Rhesus monkey [10],2.2
same,Activity,[11],inactive
same,Activity,Rhesus monkey [12],inactive
same,clearance,[13],0.42 L/h/kg
same,half-life,[14],19 min
same,Activity,Rhesus monkey [15],0
